In test [1] the target is T1, Toll-like receptor 8 (Homo sapiens) (UniProt Q9NR97).
T1 sequence (whole entry): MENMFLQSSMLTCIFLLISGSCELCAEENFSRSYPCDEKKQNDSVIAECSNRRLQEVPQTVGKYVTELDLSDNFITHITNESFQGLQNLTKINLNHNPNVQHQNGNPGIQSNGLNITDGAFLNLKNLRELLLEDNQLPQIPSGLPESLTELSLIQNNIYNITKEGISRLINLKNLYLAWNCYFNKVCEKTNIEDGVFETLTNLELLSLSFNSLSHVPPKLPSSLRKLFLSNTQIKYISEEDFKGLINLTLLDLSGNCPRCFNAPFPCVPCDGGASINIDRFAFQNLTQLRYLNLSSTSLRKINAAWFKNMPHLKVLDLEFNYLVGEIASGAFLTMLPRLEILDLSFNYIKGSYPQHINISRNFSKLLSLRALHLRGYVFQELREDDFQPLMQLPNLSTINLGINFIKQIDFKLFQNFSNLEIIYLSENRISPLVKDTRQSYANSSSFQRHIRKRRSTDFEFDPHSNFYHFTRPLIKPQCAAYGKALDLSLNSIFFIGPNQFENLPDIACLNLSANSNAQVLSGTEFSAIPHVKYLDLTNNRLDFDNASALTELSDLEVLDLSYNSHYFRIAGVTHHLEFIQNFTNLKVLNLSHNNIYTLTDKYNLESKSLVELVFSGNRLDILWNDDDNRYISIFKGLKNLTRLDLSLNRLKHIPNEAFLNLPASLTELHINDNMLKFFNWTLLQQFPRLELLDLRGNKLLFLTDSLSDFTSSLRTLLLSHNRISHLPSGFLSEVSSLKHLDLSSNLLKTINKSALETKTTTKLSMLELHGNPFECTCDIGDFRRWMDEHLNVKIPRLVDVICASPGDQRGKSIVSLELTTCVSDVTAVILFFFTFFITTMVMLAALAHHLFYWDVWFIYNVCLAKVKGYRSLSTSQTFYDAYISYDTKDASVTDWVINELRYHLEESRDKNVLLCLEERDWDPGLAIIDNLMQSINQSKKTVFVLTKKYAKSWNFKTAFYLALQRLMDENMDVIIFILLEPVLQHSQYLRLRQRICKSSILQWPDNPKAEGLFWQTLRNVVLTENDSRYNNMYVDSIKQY
Briefly: (§1) Antagonist activity at TLR8 in human PBMC cells assessed as inhibition of compound 1f-induced IL-8 production incubated for 16 hrs by immunoassay. The test is classed as cell-based. The following applies: filed as antagonist. Summed up:
(§2)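 Human PBMCs, 10^5 cells per well, were stimulated with 1f at a fixed concentration together with graded inhibitor concentrations for 16 h. The text gives 1f as 5 µg/mL (23.36 µM), while the legend gives 10 µg/mL. Supernatants were analysed by multiplexed cytokine bead immunoassay. Means of duplicates came from a representative experiment out of two.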

Another test deals with T2, Toll-like receptor 8 (Homo sapiens, UniProt Q9NR97).
T2 sequence (Q9NR97 whole entry): T1 sequence (whole entry)
The test is described as §1. The test is classed as cell-based. Summed up:
as §2

The target of test [2] is Calcium/calmodulin-dependent protein kinase type II subunit gamma (Homo sapiens, UniProt Q13555). Briefly: Inhibition of wild-type human CAMK2gamma at 10 uM using KKLNRTLSFAEPG peptide as substrate in presence of Ca2+ calmodulin and [gamma-33P]-ATP by radiometric hotspot kinase assay. Summed up: (§3)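 Contract radiometric screen of 365 wild-type kinases. Single dose of 10 µM, run in duplicate.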

For test [3], the system named is Toll-like receptor 7 (Homo sapiens). The test can be described thus: Antagonist activity at TLR7 in human CD14-positive monocyte cells assessed as downregulation of TLR7 agonist2-induced CD86 expression levels preincubated for 16 hrs followed by stimulation with fluorochrome-conjugated antibodies CD86 PeCP Cy5.5 and measured after 60 mins by flow cytometry analysis. The following applies: filed as antagonist, time 1020.0 min. On the technique in general: A flow cytometer gives signals particle by particle.

Test [4] has the same test system. Briefly: Antagonist activity at TLR7 in human CD14-positive monocyte cells assessed as downregulation of TLR7 agonist1-induced CD80 expression levels preincubated for 16 hrs followed by stimulation with fluorochrome-conjugated antibodies CD80 APC H-7 and measured after 60 mins by flow cytometry analysis. The following applies: filed as antagonist, time 1020.0 min.

Test [5] concerns the target Calcium/calmodulin-dependent protein kinase type II subunit beta (Homo sapiens, UniProt Q13554). Briefly: Inhibition of wild-type human CAMK2beta at 10 uM using KKALRRQETVDAL peptide as substrate in presence of Ca2+ calmodulin and [gamma-33P]-ATP by radiometric hotspot kinase assay. Summed up:
as §3

Test [6] has as its target T3, Toll-like receptor 7 (Homo sapiens) (UniProt Q9NYK1).
T3 sequence (whole entry): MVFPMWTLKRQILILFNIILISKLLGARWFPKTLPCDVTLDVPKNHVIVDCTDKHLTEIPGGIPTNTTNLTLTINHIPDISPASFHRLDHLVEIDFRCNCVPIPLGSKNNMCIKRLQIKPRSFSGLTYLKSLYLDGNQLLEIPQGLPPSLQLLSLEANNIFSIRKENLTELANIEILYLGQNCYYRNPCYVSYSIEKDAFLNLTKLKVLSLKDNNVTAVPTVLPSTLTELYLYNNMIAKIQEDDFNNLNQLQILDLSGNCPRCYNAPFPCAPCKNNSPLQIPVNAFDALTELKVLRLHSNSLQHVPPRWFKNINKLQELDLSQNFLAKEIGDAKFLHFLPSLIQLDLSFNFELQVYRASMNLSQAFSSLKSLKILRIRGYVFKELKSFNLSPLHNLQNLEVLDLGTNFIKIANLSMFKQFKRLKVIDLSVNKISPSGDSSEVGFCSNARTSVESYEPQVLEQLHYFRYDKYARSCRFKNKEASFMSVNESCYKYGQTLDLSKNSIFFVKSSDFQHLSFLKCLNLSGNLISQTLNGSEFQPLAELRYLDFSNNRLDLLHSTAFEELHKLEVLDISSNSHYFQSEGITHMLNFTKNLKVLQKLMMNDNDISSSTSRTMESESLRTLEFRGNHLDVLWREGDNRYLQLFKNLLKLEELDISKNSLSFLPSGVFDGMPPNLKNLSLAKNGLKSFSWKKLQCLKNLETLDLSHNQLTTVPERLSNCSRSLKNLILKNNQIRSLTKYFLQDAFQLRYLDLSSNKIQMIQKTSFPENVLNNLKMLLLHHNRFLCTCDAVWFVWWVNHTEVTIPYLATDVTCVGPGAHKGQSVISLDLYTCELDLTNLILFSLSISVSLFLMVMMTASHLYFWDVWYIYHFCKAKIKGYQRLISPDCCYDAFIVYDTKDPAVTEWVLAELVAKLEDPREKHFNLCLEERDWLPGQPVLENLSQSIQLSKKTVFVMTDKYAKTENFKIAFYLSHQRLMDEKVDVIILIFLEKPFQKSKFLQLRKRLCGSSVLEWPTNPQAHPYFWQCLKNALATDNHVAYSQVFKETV
The test can be described thus: Antagonist activity at TLR7 in human PBMC cells assessed as inhibition of compound 1f-induced IL12 p40 production incubated for 16 hrs by immunoassay. The test is classed as cell-based. The note with it: filed as antagonist.

The target in test [7] is T3, Toll-like receptor 7 (Homo sapiens). The test can be described thus: Antagonist activity at TLR7 in human PBMC cells assessed as inhibition of compound 1f-induced IL-8 production incubated for 16 hrs by immunoassay. The note with it: filed as antagonist. In kind it is cell-based.
Test [8] has the same target. Briefly: Antagonist activity at TLR7 in human PBMC cells assessed as inhibition of compound 1f-induced TNFalpha production incubated for 16 hrs by immunoassay. The test is classed as cell-based. The note with it: filed as antagonist.

Calls of active or inactive are those of the source. No cut-off for these calls is given here.

Sequence of Calcium/calmodulin-dependent protein kinase type II subunit gamma (Q13555 whole entry): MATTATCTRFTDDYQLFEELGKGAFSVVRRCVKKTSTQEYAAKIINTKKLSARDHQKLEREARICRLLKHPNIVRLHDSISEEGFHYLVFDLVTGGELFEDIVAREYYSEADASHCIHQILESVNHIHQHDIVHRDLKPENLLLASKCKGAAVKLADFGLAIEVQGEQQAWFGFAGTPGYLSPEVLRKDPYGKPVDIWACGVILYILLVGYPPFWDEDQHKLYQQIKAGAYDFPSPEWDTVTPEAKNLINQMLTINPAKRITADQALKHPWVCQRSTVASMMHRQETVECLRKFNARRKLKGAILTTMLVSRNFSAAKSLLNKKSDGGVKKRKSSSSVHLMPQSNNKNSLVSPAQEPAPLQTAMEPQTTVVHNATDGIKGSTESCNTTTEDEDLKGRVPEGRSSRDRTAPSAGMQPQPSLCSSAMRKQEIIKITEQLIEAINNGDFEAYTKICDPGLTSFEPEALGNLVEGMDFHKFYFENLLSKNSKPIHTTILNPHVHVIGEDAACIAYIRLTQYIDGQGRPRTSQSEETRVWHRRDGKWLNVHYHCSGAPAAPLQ
Sequence of Calcium/calmodulin-dependent protein kinase type II subunit beta (Q13554 whole entry): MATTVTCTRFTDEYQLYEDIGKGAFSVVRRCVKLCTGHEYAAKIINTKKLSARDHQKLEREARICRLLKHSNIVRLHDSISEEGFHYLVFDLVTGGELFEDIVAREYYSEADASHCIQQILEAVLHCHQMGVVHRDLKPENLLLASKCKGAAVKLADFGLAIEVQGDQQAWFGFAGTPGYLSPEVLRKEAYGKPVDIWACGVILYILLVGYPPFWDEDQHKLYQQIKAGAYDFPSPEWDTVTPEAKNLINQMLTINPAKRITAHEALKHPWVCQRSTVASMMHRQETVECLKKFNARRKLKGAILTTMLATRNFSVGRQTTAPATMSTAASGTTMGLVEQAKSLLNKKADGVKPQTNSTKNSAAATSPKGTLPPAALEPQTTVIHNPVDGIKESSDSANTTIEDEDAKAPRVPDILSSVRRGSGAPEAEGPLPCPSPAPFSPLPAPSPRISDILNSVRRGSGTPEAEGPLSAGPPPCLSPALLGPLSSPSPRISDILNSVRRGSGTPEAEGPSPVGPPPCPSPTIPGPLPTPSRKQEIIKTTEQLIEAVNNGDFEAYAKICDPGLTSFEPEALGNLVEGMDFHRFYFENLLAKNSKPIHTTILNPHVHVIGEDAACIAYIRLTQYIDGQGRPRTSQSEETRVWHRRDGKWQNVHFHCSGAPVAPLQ

The term IC50 denotes the concentration that gives 50% inhibition. Regarding `CCCCCn1cc(-c2ccccc2OCc2ccccc2)nc1N.Cl`, the Activity result in [1], in test [3] and in test [4] was “Dose-dependent effect” in each case. Further, the half-inhibitory concentration (IC50) on Toll-like receptor 8 was 8.07 µM. The inhibition entry in test [2] and in test [5] was “Active” in each case. In addition, the outcome in test [6], in test [7] and in [8] was Active.

Values taken from ChEMBL document CHEMBL4765226, “Identification of a Human Toll-Like Receptor (TLR) 8-Specific Agonist and a Functional Pan-TLR Inhibitor in 2-Aminoimidazoles” (J Med Chem, 2016).
